Data published in ChEMBL document CHEMBL3804779, “Novel free fatty acid receptor 1 (GPR40) agonists based on 1,3,4-thiadiazole-2-carboxamide scaffold” (Bioorg Med Chem, 2016).

What was measured:
[1] = molecular target: Free fatty acid receptor 1 (Homo sapiens, UniProt O14842); assay: Agonist activity at human GPR40 expressed in CHO cells by calcium influx assay; assay type: functional, cell-based
How it was run: (§1)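 CHO cells stably expressing the receptor (GPR40, GPR41, GPR43 or GPR120) plated 24 h before assay and loaded with calcium dye for 1 h. Calcium flux read on FLIPR Tetra. Agonist response taken as maximum fluorescence change over baseline. Concentration-response curves fitted for EC50. GW9508 run as positive control.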

[2] = molecular target: T1, Free fatty acid receptor 3 (Homo sapiens, UniProt O14843); assay: Agonist activity at human GPR41 (unknown origin) expressed in CHO cells by calcium influx assay; assay type: functional, cell-based; how it was run: as §1
T1 sequence (O14843 whole entry): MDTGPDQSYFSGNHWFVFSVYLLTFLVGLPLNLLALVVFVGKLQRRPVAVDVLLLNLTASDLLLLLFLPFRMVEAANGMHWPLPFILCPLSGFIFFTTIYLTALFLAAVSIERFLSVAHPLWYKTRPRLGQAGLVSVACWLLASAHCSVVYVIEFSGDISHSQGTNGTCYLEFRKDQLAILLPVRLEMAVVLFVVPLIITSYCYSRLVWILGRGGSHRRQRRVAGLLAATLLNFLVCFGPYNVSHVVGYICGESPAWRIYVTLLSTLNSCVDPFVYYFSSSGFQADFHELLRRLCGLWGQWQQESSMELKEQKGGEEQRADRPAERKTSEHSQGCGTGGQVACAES

[3] = molecular target: T2, Free fatty acid receptor 2 (Homo sapiens, UniProt O15552); assay: Agonist activity at human GPR43 (unknown origin) expressed in CHO cells by calcium influx assay; assay type: functional, cell-based; how it was run: as §1
T2 sequence (O15552 whole entry): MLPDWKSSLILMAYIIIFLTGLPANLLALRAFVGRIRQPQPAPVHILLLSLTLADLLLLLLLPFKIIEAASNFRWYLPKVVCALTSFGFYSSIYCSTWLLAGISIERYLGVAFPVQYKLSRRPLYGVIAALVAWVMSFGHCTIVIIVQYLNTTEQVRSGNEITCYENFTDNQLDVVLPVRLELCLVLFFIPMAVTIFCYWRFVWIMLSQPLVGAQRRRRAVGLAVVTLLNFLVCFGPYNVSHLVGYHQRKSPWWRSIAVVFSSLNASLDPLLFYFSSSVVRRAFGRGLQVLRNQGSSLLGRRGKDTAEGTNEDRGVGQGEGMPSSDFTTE

[4] = molecular target: T3, Free fatty acid receptor 4 (Homo sapiens, UniProt Q5NUL3); assay: Agonist activity at human GPR120 (unknown origin) expressed in CHO cells by calcium influx assay; assay type: functional, cell-based; how it was run: as §1
T3 sequence (Q5NUL3 whole entry): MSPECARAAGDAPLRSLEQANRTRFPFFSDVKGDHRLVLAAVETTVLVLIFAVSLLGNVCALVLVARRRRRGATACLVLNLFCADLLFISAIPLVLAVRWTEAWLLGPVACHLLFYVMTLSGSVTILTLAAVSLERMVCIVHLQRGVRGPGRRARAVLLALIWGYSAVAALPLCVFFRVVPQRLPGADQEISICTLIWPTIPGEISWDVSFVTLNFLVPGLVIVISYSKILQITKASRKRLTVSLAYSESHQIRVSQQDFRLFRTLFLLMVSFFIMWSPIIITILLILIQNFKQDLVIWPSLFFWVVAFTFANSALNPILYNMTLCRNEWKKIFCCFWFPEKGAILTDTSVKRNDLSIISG

[5] = Half life in mouse plasma at 1 uM by LC-MS/MS analysis; assay type: ADME
How it was run: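 Compound at 1 uM (1% DMSO final) incubated in mouse plasma at 37 °C with shaking. Five time points sampled over 120 min, each quenched with acetonitrile and centrifuged. Supernatant analysed by LC-MS/MS for percentage remaining and T1/2. Verapamil and propantheline used as references.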

[6] = Protein binding in mouse plasma at 1 uM after 5 hrs by HPLC-MS/MS analysis; assay type: ADME, cell-free; conditions: read-out: PPB (converted)
How it was run: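 Equilibrium dialysis (MWCO 12-14 kDa) of mouse plasma spiked at 1 uM (1% solvent final) against PBS pH 7.4, 37 °C, orbital shaking, 5 h, in quadruplicate. Chamber samples matrix-matched, precipitated with acetonitrile and analysed by HPLC-MS/MS. % bound = (1 − buffer/plasma peak area) × 100. Recovery checked against an undialyzed standard. Verapamil used as reference.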

[7] = Metabolic stability in BALB/c mouse liver microsomes at 2 uM after 40 mins by HPLC analysis; assay type: ADME
How it was run: (§2)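 BALB/c male mouse liver microsomes (pooled, perfused livers) at 0.42 mg protein/ml in 100 mM phosphate buffer pH 7.4 with MgCl2 and an NADPH-regenerating system. Compound at 2 uM (1.6% solvent final) incubated at 37 °C in duplicate. Five time points over 40 min, quenched with acetonitrile and read by HPLC-MS/MS. Controls lacked NADPH. kel from ln(AUC) vs time regression; T1/2 = 0.693/kel; CLint scaled per mg microsomal protein.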

[8] = Distribution coefficient, log D of the compound at pH 7.4 by LC-MS/MS analysis; assay type: physicochemical; conditions: octanol/water
How it was run: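 Shake-flask partitioning between n-octanol and PBS, run in duplicate. Compound added from 10 mM DMSO stock to pre-equilibrated phases, shaken 1 h and separated by centrifugation. Each phase diluted and quantified by LC-MS/MS. D calculated from peak areas corrected for dilution (100·So/Sp). Reference compound included.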

[9] = Intrinsic clearance in BALB/c mouse liver microsomes at 2 uM after 40 mins by HPLC analysis; assay type: ADME; conditions: read-out: CLH; how it was run: as §2
hERG (KCNH2) [10] = molecular target: T4, hERG (KCNH2) (Homo sapiens, UniProt Q12809); assay: Inhibition of human ERG expressed in cell membranes at 20 uM after 4 hrs by fluorescence polarization assay; conditions: cell membranes that express human ERG
How it was run: (§3)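 Predictor hERG fluorescence polarization kit used per manufacturer's protocol. hERG-containing cell membranes incubated with fluorescent tracer and test compound at 1, 5 or 20 uM for 4 h.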

hERG (KCNH2) [11] = molecular target: T4, hERG (KCNH2); assay: Inhibition of human ERG expressed in cell membranes at 5 uM after 4 hrs by fluorescence polarization assay; conditions: cell membranes that express human ERG; how it was run: as §3
hERG (KCNH2) [12] = molecular target: T4, hERG (KCNH2); assay: Inhibition of human ERG expressed in cell membranes at 1 uM after 4 hrs by fluorescence polarization assay; conditions: cell membranes that express human ERG; how it was run: as §3
CYP1A2 = molecular target: T5, CYP1A2 (Homo sapiens, UniProt P05177); assay: Inhibition of CYP1A2 (unknown origin) at 20 uM by P450-glo assay; assay type: ADME
T5 sequence (P05177 whole entry): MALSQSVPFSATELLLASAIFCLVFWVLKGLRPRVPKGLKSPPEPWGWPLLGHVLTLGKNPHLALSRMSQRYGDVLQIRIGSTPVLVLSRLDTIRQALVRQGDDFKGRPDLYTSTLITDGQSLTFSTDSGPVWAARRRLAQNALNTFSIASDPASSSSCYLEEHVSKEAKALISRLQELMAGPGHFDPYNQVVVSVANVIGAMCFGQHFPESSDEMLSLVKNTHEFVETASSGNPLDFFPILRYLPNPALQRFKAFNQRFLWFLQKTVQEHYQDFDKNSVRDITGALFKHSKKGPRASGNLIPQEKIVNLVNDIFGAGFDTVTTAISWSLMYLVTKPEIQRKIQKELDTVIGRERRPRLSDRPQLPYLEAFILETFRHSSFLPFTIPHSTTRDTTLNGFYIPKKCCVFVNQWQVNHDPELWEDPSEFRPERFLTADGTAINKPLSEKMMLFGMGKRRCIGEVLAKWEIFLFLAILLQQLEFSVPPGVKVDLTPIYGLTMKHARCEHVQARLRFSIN
How it was run: (§4)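 P450-Glo luminescent assay run per manufacturer's protocol. Each CYP isoform incubated with its luminogenic substrate and test compound at 20 uM (0.25% DMSO final), in quadruplicate. Control membranes without CYP served as baseline.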

CYP2C9 = CYP2C9 (Homo sapiens, UniProt P11712); assay: Inhibition of CYP2C9 (unknown origin) at 20 uM by P450-glo assay; assay type: ADME; how it was run: as §4
CYP2C19 = CYP2C19 (Homo sapiens, UniProt P33261); assay: Inhibition of CYP2C19 (unknown origin) at 20 uM by P450-glo assay; assay type: ADME; how it was run: as §4
CYP2D6 = CYP2D6 (Homo sapiens, UniProt P10635); assay: Inhibition of CYP2D6 (unknown origin) at 20 uM by P450-glo assay; assay type: ADME; how it was run: as §4
CYP3A4 = CYP3A4 (Homo sapiens, UniProt P08684); assay: Inhibition of CYP3A4 (unknown origin) at 20 uM by P450-glo assay; assay type: ADME
Sequence of CYP3A4 (P08684 whole entry): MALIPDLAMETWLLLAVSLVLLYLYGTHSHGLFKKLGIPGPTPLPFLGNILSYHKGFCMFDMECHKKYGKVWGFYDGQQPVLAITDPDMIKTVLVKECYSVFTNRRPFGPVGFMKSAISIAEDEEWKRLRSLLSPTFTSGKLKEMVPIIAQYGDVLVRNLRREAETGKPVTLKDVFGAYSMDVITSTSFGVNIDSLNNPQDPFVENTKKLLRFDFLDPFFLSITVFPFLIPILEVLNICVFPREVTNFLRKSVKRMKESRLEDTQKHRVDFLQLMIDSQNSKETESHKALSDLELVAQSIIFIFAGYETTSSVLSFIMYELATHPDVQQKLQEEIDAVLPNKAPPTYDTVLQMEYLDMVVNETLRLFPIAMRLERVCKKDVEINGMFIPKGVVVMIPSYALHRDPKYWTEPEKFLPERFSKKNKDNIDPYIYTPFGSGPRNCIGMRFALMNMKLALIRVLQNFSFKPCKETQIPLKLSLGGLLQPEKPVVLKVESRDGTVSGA

T4 sequence (Q12809 whole entry): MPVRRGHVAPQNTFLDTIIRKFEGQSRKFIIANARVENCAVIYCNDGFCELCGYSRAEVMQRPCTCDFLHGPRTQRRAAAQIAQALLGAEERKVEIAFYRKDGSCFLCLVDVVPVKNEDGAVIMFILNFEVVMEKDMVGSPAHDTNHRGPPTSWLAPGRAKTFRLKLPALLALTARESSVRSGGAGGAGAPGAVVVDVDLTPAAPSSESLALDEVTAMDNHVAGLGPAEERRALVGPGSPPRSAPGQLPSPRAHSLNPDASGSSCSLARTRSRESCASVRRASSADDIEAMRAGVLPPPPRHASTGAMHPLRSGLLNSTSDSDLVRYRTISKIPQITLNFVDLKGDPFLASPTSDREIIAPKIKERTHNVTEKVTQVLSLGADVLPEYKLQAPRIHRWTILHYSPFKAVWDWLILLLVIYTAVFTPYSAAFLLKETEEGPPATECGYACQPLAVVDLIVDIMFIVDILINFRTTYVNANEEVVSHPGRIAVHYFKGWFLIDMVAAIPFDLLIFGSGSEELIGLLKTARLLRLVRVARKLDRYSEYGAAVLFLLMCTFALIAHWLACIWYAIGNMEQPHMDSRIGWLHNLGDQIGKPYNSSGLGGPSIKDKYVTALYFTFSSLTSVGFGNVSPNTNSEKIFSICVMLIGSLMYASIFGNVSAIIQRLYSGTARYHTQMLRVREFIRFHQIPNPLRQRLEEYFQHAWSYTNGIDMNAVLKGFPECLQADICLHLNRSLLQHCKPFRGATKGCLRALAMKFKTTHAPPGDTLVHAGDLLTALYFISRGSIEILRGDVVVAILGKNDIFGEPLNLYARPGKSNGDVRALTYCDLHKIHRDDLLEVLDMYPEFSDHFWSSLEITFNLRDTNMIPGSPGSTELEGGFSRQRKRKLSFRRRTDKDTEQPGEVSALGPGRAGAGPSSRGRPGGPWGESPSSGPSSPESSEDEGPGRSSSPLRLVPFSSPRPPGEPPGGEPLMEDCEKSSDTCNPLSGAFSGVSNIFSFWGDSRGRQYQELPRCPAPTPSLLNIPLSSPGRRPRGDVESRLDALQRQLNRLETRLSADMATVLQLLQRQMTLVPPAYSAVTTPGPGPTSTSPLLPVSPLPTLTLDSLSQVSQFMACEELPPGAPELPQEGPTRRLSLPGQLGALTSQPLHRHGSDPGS
Sequence of Free fatty acid receptor 1 (O14842 whole entry): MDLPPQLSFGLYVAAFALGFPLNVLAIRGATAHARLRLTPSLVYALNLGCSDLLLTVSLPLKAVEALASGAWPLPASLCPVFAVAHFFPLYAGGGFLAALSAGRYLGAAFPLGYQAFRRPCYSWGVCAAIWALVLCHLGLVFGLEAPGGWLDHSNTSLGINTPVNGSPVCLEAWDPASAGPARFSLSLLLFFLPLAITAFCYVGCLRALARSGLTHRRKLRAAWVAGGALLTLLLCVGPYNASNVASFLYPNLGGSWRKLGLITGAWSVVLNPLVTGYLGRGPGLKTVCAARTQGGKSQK
Sequence of CYP2C19 (P33261 whole entry): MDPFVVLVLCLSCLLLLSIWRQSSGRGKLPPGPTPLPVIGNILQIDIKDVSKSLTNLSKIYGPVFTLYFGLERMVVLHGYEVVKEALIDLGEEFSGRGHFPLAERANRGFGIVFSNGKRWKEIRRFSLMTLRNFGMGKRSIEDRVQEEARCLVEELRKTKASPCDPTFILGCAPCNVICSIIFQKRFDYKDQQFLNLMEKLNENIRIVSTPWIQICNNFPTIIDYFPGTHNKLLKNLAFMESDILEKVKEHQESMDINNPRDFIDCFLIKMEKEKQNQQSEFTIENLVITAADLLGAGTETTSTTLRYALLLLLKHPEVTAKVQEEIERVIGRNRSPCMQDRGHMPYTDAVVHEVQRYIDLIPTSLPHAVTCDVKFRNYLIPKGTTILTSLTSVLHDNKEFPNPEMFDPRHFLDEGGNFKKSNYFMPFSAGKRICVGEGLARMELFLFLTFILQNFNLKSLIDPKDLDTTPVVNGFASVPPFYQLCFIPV
Sequence of CYP2C9 (P11712 whole entry): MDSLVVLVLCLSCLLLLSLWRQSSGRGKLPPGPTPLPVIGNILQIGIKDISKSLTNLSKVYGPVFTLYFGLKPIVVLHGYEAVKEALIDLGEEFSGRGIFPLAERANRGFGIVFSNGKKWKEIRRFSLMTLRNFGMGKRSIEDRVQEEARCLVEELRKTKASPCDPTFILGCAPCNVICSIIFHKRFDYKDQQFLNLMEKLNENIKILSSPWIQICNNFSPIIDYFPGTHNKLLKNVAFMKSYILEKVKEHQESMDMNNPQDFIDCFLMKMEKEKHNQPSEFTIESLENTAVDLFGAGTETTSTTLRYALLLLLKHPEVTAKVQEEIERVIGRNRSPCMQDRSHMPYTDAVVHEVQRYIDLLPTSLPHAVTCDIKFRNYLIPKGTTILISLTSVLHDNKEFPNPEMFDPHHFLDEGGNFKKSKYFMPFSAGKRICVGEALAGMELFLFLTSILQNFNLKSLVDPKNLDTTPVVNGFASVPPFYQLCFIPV
Sequence of CYP2D6 (P10635 whole entry): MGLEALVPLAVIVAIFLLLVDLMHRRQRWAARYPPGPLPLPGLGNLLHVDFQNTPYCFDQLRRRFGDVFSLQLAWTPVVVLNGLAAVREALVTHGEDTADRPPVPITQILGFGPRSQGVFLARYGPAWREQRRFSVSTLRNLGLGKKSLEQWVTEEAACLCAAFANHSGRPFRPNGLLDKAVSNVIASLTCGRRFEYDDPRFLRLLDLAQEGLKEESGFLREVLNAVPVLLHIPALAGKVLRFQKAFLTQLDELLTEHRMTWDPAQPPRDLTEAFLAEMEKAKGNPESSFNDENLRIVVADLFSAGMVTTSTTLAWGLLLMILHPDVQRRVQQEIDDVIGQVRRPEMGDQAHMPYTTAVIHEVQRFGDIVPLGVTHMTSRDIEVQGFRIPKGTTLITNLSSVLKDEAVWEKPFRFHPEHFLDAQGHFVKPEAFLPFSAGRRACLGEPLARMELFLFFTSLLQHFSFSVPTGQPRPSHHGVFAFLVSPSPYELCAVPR

## O=C(O)CCc1nnc(C(=O)Nc2ccc(OCc3ccccc3)cc2)s1
[1]
  EC50: 17.9 µM

## O=C(O)CCc1ccc(OCc2nnc(C(=O)Nc3ccc(F)cc3)s2)cc1
[1]
  EC50: 6.64 µM

## COc1ccc(NC(=O)c2nnc(COc3ccc(CCC(=O)O)cc3)s2)cc1
[1]
  EC50: > 10 µM

## Cc1ccc(NC(=O)c2nnc(COc3ccc(CCC(=O)O)cc3)s2)cc1
[1]
  EC50: 4.3 µM

## O=C(O)CCc1nnc(C(=O)Nc2cccc(-c3ccco3)c2)s1
[1]
  EC50: 1.64 µM

## Cc1cccc(-c2cccc(NC(=O)c3nnc(CCC(=O)O)s3)c2)c1
[1]
  EC50: 0.76 µM
[2]
  EC50: > 10 µM
[3]
  EC50: > 10 µM
[4]
  EC50: > 10 µM
[5]
  half-life at 1 µM: > 4 h
[6]
  fraction unbound at 5 h, 1 µM: 0.076
[7]
  half-life at 2 µM: 1.29 h
[8]
  logD: 1.28
[9]
  microsomal CLint at 2 µM: 21.6 µL/min/mg
hERG (KCNH2) [10]
  inhibition at 4 h, 20 µM: 22%
hERG (KCNH2) [11]
  inhibition at 4 h, 5 µM: 2%
hERG (KCNH2) [12]
  inhibition at 4 h, 1 µM: 8%
CYP1A2
  inhibition at 20 µM: 94.3%
CYP2C9
  inhibition at 20 µM: 9.8%
CYP2C19
  inhibition at 20 µM: 37.2%
CYP2D6
  inhibition at 20 µM: 1.8%
CYP3A4
  inhibition at 20 µM: 12.3%

## O=C(O)CCc1ccc(OCc2nnc(C(=O)Nc3cccc(Cl)c3)s2)cc1
[1]
  EC50: 10.6 µM
[5]
  half-life at 1 µM: 1.93 h
[6]
  fraction unbound at 5 h, 1 µM: 0.072
[7]
  half-life at 2 µM: 0.22 h
[8]
  logD: 1.46
[9]
  microsomal CLint at 2 µM: 126 µL/min/mg
hERG (KCNH2) [10]
  inhibition at 4 h, 20 µM: 36%
hERG (KCNH2) [11]
  inhibition at 4 h, 5 µM: -3%
hERG (KCNH2) [12]
  inhibition at 4 h, 1 µM: 1%
CYP1A2
  inhibition at 20 µM: 41.9%
CYP2C9
  inhibition at 20 µM: 85%
CYP2C19
  inhibition at 20 µM: 77.7%
CYP2D6
  inhibition at 20 µM: 22.7%
CYP3A4
  inhibition at 20 µM: 55.2%

## O=C(O)CCc1nnc(C(=O)Nc2cccc(-c3cccc(Cl)c3)c2)s1
[1]
  EC50: 1.69 µM

## Cc1ccccc1NC(=O)c1nnc(COc2ccc(CCC(=O)O)cc2)s1
[1]
  EC50: 1.52 µM

## COc1cccc(NC(=O)c2nnc(COc3ccc(CCC(=O)O)cc3)s2)c1
[1]
  EC50: 4.68 µM

## O=C(O)CCc1nnc(C(=O)Nc2cccc(-c3ccc(F)cc3)c2)s1
[1]
  EC50: 1.28 µM
[2]
  EC50: > 10 µM
[3]
  EC50: > 10 µM
[4]
  EC50: > 10 µM
[5]
  half-life at 1 µM: > 4 h
[6]
  fraction unbound at 5 h, 1 µM: 0.059
[7]
  half-life at 2 µM: 3.48 h
[8]
  logD: 0.96
[9]
  microsomal CLint at 2 µM: 8 µL/min/mg
hERG (KCNH2) [10]
  inhibition at 4 h, 20 µM: -1%
hERG (KCNH2) [11]
  inhibition at 4 h, 5 µM: -1%
hERG (KCNH2) [12]
  inhibition at 4 h, 1 µM: -6%
CYP1A2
  inhibition at 20 µM: 47.2%
CYP2C9
  inhibition at 20 µM: -1.9%
CYP2C19
  inhibition at 20 µM: 25.2%
CYP2D6
  inhibition at 20 µM: 11.8%
CYP3A4
  inhibition at 20 µM: -5.1%

## O=C(O)CCc1ccc(OCc2nnc(C(=O)Nc3ccccc3F)s2)cc1
[1]
  EC50: 0.58 µM
[2]
  EC50: > 10 µM
[3]
  EC50: > 10 µM
[4]
  EC50: > 10 µM
[5]
  half-life at 1 µM: 0.34 h
[7]
  half-life at 2 µM: 0.115 h
[8]
  logD: 0.95
[9]
  microsomal CLint at 2 µM: 241 µL/min/mg
hERG (KCNH2) [10]
  inhibition at 4 h, 20 µM: 4%
hERG (KCNH2) [11]
  inhibition at 4 h, 5 µM: -7%
hERG (KCNH2) [12]
  inhibition at 4 h, 1 µM: 9%
CYP1A2
  inhibition at 20 µM: 18.8%
CYP2C9
  inhibition at 20 µM: 12.8%
CYP2C19
  inhibition at 20 µM: -3.3%
CYP2D6
  inhibition at 20 µM: 6.6%
CYP3A4
  inhibition at 20 µM: -28.7%

## O=C(O)CCc1ccc(OCc2nnc(C(=O)Nc3cccc(F)c3)s2)cc1
[1]
  EC50: 1.19 µM

## O=C(O)CCc1ccc(OCc2nnc(C(=O)Nc3ccc(F)c(F)c3)s2)cc1
[1]
  EC50: 0.58 µM
[2]
  EC50: > 10 µM
[3]
  EC50: > 10 µM
[4]
  EC50: > 10 µM

## O=C(O)CCc1ccc(OCc2nnc(C(=O)Nc3ccc(Cl)cc3)s2)cc1
[1]
  EC50: 3.69 µM

## Cc1cccc(NC(=O)c2nnc(COc3ccc(CCC(=O)O)cc3)s2)c1
[1]
  EC50: 1.77 µM

## O=C(O)CCc1ccc(OCc2nnc(C(=O)Nc3ccccc3)s2)cc1
[1]
  EC50: 1.06 µM
